In PubChem BioAssay AID588627 (Johns Hopkins Ion Channel Center, 2011):
About 1,400 (0.45%) of roughly 310,000 compounds were called active.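 Rule for the calls: active = calcium response B-score plate-corrected fluorescence ratio at least 3 library SD, with starting fluorescence B-score inside 5 SD; inactive = the rest.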 The full list was thinned out, with actives kept by preference.

Target: Mas-related G-protein coupled receptor member X1 (Homo sapiens) (UniProt Q96LB2)
Test: agonists of human MrgX1 receptor, primary screen, HEK293 cells, Fluo-4 calcium flux (AID 588627);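 for B-score: B-score of the peak-minus-trough calcium fluorescence change over baseline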
Settings: Fluo-4 calcium fluorescence, agonist mode, at 10 µM; stronger effect = higher value
Method in brief: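 System: HEK293 cells stably expressing human MrgX1 receptor; Dosing: test compound in the initial addition of three; Schedule: overnight plating, then 30 min 37 °C plus 30 min room-temperature dye loading; Detection: kinetic calcium dye fluorescence, Fluo-4 NW; Controls: per-plate positive and negative controls for Z′ factor.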

Sequence of Mas-related G-protein coupled receptor member X1 (Homo sapiens) (Q96LB2 whole entry, looked up): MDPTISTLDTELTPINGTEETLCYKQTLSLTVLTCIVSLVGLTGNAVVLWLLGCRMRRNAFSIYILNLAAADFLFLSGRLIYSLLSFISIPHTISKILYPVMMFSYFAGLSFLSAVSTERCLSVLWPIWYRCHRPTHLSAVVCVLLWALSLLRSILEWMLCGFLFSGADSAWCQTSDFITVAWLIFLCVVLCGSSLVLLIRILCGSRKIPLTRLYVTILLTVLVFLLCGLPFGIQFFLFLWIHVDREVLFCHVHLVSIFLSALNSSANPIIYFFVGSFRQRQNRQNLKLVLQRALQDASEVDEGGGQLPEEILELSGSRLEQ

B-score, inactive:
CS(=O)(=O)N1CCc2cc(C(=O)Nc3ccccc3Br)ccc21
COc1ccc(C2(O)C(=O)Nc3ccccc32)cc1 (stereo unspecified)
O=C(/C=C/c1cccc([N+](=O)[O-])c1)N1CCN(Cc2ccccc2)CC1
C=CCNC(=S)NNC(=O)c1cc(Cl)ccc1OC
CN1CCN(C(=O)c2ccc(NS(=O)(=O)c3ccccc3)cc2)CC1
Cc1ncoc1C(=O)N1CCCC(C(=O)c2ccc3c4c(cccc24)CC3)C1 (stereo unspecified)
C=CCO/N=C/C1=C(O)C(C(=O)OC)C(C)(C)CC1=O (stereo unspecified)
Cc1ccsc1C1C(C#N)=C(N)OC2=C1C(=O)CC(C)(C)C2 (stereo unspecified)
CCN(CC)S(=O)(=O)c1ccc(N2CC(C(=O)NCc3cccnc3)CC2=O)cc1 (stereo unspecified)
CCN(CC)C(=O)C1CCC(C)(C(=O)O)C1(C)C (stereo unspecified)
CCNC(=O)CCc1nc(-c2ccc(C(C)(C)C)cc2)no1
CCCCn1c(N)c(N(CCOC)C(=O)c2cccc(S(=O)(=O)N3CCCCC3)c2)c(=O)[nH]c1=O
CC(C)OCCCNC(=O)c1ccc(C2SCC(=O)N2Cc2ccco2)cc1 (stereo unspecified)
O=C(C[n+]1ccc2c(c1)nnn2-c1ccccc1)c1ccc(Cl)cc1
O=C(NC(Cc1ccccc1)C(=O)N1CCCC(C(F)(F)F)C1)c1ccccc1 (stereo unspecified)
c1ccc(-n2cccc2)c(N2CCCCC2)c1
CCOc1ccc(C(C)C)cc1S(=O)(=O)n1nc(C)cc1C
CC1=NN(c2ccccc2)C(=O)C1C(=O)c1ccc([N+](=O)[O-])cc1 (stereo unspecified)
Cc1c(CN2CC[C@@H](N3CCN(c4ccccn4)CC3)[C@H](O)C2)[nH]c2ccc(F)cc12
CN(Cc1nc2ccccc2c(=O)[nH]1)Cc1cc(=O)oc2ccc3ccccc3c12
CN(CCOc1ccc(Br)cc1)CC(=O)Nc1cccc(S(=O)(=O)NC2=NCCC2)c1
Cc1cc(OCCOc2cccc3cccnc23)c(C)cc1Cl
CCOc1ccc(/C=C/C(=O)N(CC)CC(=O)NCc2cccs2)cc1OC
COc1ccc(C(=O)NC(=S)NC2CCCCC2)cc1
C#CCOCCOCCOCCNc1nc(N2CCN(C(=O)CCCCCCCCCCNC(=O)Cn3cc(CCCCCN)nn3)CC2)nc(N2CCN(C(=O)CCCCCCCCCCNC(=O)[C@H](CO)n3cc(CCCSC)nn3)CC2)n1
CN(CC(O)COc1ccc(S(=O)(=O)N2CCOCC2)cc1Cl)C1CCCCC1 (stereo unspecified)
Nc1ccccc1SCc1cc([N+](=O)[O-])cc2c1OCOC2
COc1ccccc1CCNS(=O)(=O)c1cn(C)nc1C
COc1ccc(OC)c(C(=O)c2ccc(C(=O)O)cc2)c1
Cc1cccc(-c2nc(Nc3ccc(O)cc3)c3ccccc3n2)c1
C/C=C/c1ccc(OCC(=O)OCC(=O)Nc2c(C)nn(-c3ccccc3)c2C)c(OC)c1
CCCC1OC23CCCCC2C(C#N)(C#N)C1(C#N)C(=N)O3 (stereo unspecified)
CC(C)C(=O)Nc1cccc(NC(=S)NC(=O)C(c2ccccc2)c2ccccc2)c1
COc1ccccc1/C=C/CN1CCC(CO)(Cc2ccccc2)CC1
CCC(C)(C(=O)NC1CCCC1)N(C(=O)CNC(C)=O)c1ccc(C)cc1 (stereo unspecified)
CC(=O)Nc1ccc(NC(=O)CN2C(=O)COc3ccc(S(=O)(=O)N4CCCCC4)cc32)cc1
Cc1[nH]n(-c2cccc(Cl)c2)c(=O)c1/C=N/n1c(C)nc2ccccc2c1=O
COC(=O)c1cc(S(=O)(=O)N2CCC(C(N)=O)CC2)oc1C
CCCCN1C(N)=NC[C@@H]1Cc1ccccc1
COc1ccc(S(=O)(=O)N2CCN(c3ncnc4c(-c5ccccc5)nsc34)CC2)cc1
CCC(=O)c1cn(CCOc2ccccc2OC)c2ccccc12
O=C1/C(=C/c2ccc(F)cc2)SC(=S)N1CCCC(=O)N1CCCCC1CCO (stereo unspecified)
O=C(COC(=O)c1ccc(O)cc1)Nc1nccs1
CCCCN1C(=O)/C(=C2/C=CC=CN2C)SC1=S
COc1cc(/C=C2/C(=O)NN(c3ccc(F)cc3)C2=O)cc([N+](=O)[O-])c1O
CN(c1cccc(NC(=O)Nc2ccc(Cl)cc2)c1)S(C)(=O)=O
Cc1nc2sc(C(=O)c3ccccc3)c(N)c2c2c1CCCC2
CCCNC(=S)N1CCC(NC(=O)c2ccc(OC)cc2)CC1
O=C(CN1C(=O)NC2(CCCCC2)C1=O)NCCc1c[nH]c2ccccc12
O=C(NCCCN1CCN(c2ccc(F)cc2)CC1)Nc1ccc([N+](=O)[O-])cc1
C=CCN1CN(S(=O)(=O)c2ccc(OC)cc2)c2nc3ccccc3nc21
Cc1cc(NC(=O)CSc2nnnn2-c2ccc(F)cc2)no1
COc1ccc(-c2cc(C(=O)NC(Cc3c[nH]c4ccccc34)C(=O)O)c(C)o2)cc1OC (stereo unspecified)
CCOc1ccc(NC(=O)c2ccc(NC(=O)CN3C(=O)C(=O)N(CC(C)C)C3=O)cc2)cc1
CN(C)/N=C/c1cc(Cl)cc([N+](=O)[O-])c1O
COc1cc2c3c(c1)/C(=C1/SC(=S)NC1=O)C(=O)N3C(C)(C)C=C2C
COc1ccc(OCCCC(=O)OC(C)C(=O)Nc2ccccc2[N+](=O)[O-])cc1 (stereo unspecified)
CCCCn1c(N)c(N(CC(C)C)C(=O)CSc2ccc([N+](=O)[O-])cc2)c(=O)[nH]c1=O
Cn1c2ccccc2c(=O)c2c(=O)n(Cc3ccco3)c(COc3ccccc3)nc21
Cc1cc(O)c(C2(O)C(=O)Nc3ccccc32)cc1C (stereo unspecified)
CCOC(=O)c1[nH]c2ccccc2c1N=C(C)N(CC)CC
Cc1ccc(N=C2SCCCN2C(=O)c2cccc(N3C(=O)CCC3=O)c2)cc1Cl
COc1ccc2c(c1)O/C(=C\c1ccccc1O)C2=O
COC(=O)c1ccccc1Oc1c(F)c(F)nc(N2CCOCC2)c1F
CCCCCC(=O)NC(=S)NNC(=O)c1ccc([N+](=O)[O-])cc1
Cc1nnsc1C(=O)N/N=C/c1ccccc1Cl
CC(C)OC(=O)CN1C(=O)C(=O)c2ccccc21
CSCc1nnc(NC(=O)c2ccc(S(=O)(=O)N3CCCCC3C)cc2)o1 (stereo unspecified)
O=C(N/C(=C/c1ccc(Cl)cc1)C(=O)N1CCCCC1)c1ccco1
CCCOc1ccc(Cn2ccnc2)cc1[N+](=O)[O-]
Cc1ccc(S(=O)(=O)NC2CCCCCC2)cc1C(N)=O
CN(C)c1ccc(CNC(=O)CN2C(=O)COc3ccc(S(=O)(=O)N4CCCC4)cc32)cc1
CCCc1nc(N2CCN(C)CC2)c2sc(=S)n(-c3ccccc3)c2n1
Cc1onc(-c2ccccc2)c1C(=O)Nc1ccccc1C#N
CCn1c(CC(=O)Nc2ccccc2)nnc1SCC(=O)N1CCOCC1
O=C(Cc1ccc(Cl)c(Cl)c1)Nc1ccc(SC(F)F)cc1
CCN(CC)c1ccc(C(=O)NNC(=O)CCc2nc3ccccc3c(=O)[nH]2)cc1
Cc1ccc(CSCC(=O)N(C)CC(=O)Nc2cccc(F)c2)cc1
Cc1c2cnn(CC(=O)NCCCN3CC(C)CC(C)C3)c(=O)c2c(C)n1Cc1ccc(Cl)cc1 (stereo unspecified)
Cc1ccc(NS(=O)(=O)c2cccs2)cc1S(=O)(=O)N1CCCCCC1
Cc1ccccc1NC(=O)Cn1cc(C(=O)C2CC2)c2ccccc21
COc1ccc(-c2ccnc(SCC(=O)N3CCOCC3)n2)cc1
CCN1/C(=C\c2ccc3ccccc3[n+]2CC)Sc2cc(C)ccc21
C/C(=N\Nc1cccc(C(=O)O)c1)c1ccc2c(c1)Nc1ccccc1S2
O=C(Nc1ccccc1N1CCOCC1)c1ccc(OCc2cscn2)cc1

B-score, active:
CC1CCCCN1S(=O)(=O)c1ccc(C(=O)Nc2nnc(-c3cccs3)o2)cc1 (stereo unspecified) 48.6
COc1cc(/C=C(\C#N)c2nc3ccccc3[nH]2)ccc1O 58.8
CCOC(=O)c1[nH]c2ccc(C)cc2c1N=C(C)N(C)C 44.7
Cc1cc2oc3ccc(NCCC4CCCN4C)cc3c(=O)c2cc1C (stereo unspecified) 27.5
CCCc1cc(=S)n2c([nH]c3ccccc32)c1C#N 29.9
O=C1/C(=C/c2ccc(F)cc2)SC(=S)N1NS(=O)(=O)c1ccccc1 27.7
CNCC(O)c1ccc(O)c(O)c1 (stereo unspecified) 46.8
O=c1c2cc(Br)ccc2nc(-c2cccc(Cl)c2)n1O 67.7
O=C(Nc1ccccc1)c1nnsc1S(=O)(=O)c1ccc(Cl)cc1 33.9
O=C1C(=O)N(c2ccccc2)c2ccccc21 29.6
CCCCN1C(=O)/C(=C2/Sc3ccc(Cl)cc3N2CC)SC1=S 34.9
CC(C)=CCc1c(O)c(CC=C(C)C)c2occ(-c3ccc(O)cc3)c(=O)c2c1O 29.8
O=C(Nc1nnc(-c2ccccc2)o1)c1cc(-c2cccs2)nc2ccccc12 26.9
COC1=C/C(=C/c2c(N)n3nc(CC(=O)N4CCOCC4)sc3nc2=O)C=CC1=O 34.8
COC(=O)c1ccc(COC(=O)C2CCN(S(=O)(=O)c3c(Cl)cccc3Cl)CC2)o1 28.7
CCS(=O)(=O)n1nc(-c2ccccc2)nc1SCc1ccccc1 27.5
CC(C)CC(=O)NC(=S)NNC(=O)c1cccc([N+](=O)[O-])c1 70.6
CC(C)(C)Nc1c(-c2cccs2)nc2ccccn12 44.8
CCN(CC)c1ccc2oc(=O)c(C)nc2c1 27
Cc1ccc(-n2[nH]c(C)c(/C=N/N3C(=O)c4cccc5cccc(c45)C3=O)c2=O)cc1 104
Cc1onc(-c2ccccc2)c1C(=O)NNC(=S)NC(=O)c1ccc(F)cc1 126
